SENP1 FRET inh – blocks the human SENP1 SUMO protease catalytic domain | Q9P0U3 | recombinant SENP1 catalytic domain, CyPet-SUMO1-YPet FRET cleavage | inhibition, % at 10 µM | 0.21% of 360,000 active | AID 624204;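 active means inhibition at least 30% at 10 µM, raw YFP signal under a set limit, fluorescence ratio 0.5 to 1.5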;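 further: 0% = enzyme with DMSO and 100% = no enzyme wells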
Target sequence (Q9P0U3 419-644 limits assumed): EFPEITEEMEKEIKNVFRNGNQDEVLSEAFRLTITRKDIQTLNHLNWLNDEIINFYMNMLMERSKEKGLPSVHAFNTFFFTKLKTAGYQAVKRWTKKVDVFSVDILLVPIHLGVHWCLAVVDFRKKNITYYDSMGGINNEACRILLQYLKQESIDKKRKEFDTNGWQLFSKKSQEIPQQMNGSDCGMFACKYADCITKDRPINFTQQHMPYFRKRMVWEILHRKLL
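system = hSENP1 catalytic domain, recombinant | reagent = SFCypet-SUMO1-SFYpet substrate at 25 nM | doses = one dose per compound, 10 µM, 0.5% DMSO | incubation = enzyme reaction for 50 min at room temperature, dark | measured by = FRET, CFP and YFP emission | controls = no-enzyme low, enzyme-DMSO high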
Platelet DG rel – modulates dense granule release in human platelets; human platelet-rich plasma, SFLLRN dense granule ATP release, luminescence; inhibition, %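 (compounds screened at 7.5 µM in platelet-rich plasma)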; 0.22% of 300,000 active; AID 1663;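 active means mean replicate score, as percent of positive control, at or above 50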
SENP7 inh – inhibitors of human SENP7 protease. Q9BQF6. recombinant SENP7, Z-RLRGG-aminoluciferin luminescence, 40 min. inhibition, % at 5 µM. 1.5% of 330,000 active;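 active means inhibition above about 50% at the single test dose, limit read from the data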;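 further: plate controls were DMSO with enzyme for no effect and no enzyme buffer wells for full effect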
SENP8 block-1 – inhibitors of human SENP8 protease; 0.64% of 360,000 active; recombinant SENP8, Nedd8 substrate fluorescence; Q96LD8; inhibition, % at 20 µM; in the data active means inhibition mostly above about 40%, no sharp cut-off; inactive means mostly below about 27%
SENP8 block-2 – inhibitors of human SENP8 protease | purified SENP8, Z-RLRGG-aminoluciferin cleavage, luminescence | inhibition, % at 10 µM | 1.2% of 330,000 active | AID 2540; in the data active means inhibition above about 50%
SENP6 block – SENP6 protease inhibition; Q9GZR1; Recombinant SENP6 catalytic domain, aminoluciferin luminescence; inhibition, % at 10 µM; 1.8% of 330,000 active; AID 2599;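 active means inhibition above about 50% at the single tested dose, limit read from the data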;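 further: plate controls were DMSO wells with enzyme for no effect and DMSO wells lacking enzyme for full effect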
SENP8 confirm – human SENP8 inhibition, confirmed | shares compounds with SENP7 inh | Recombinant SENP8, Z-RLRGG-aminoluciferin luminescence, 60 min | inhibition, % at 12.5 µM | 40% of 6,200 active | AID 488912;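 active means mean inhibition across replicates above about 50%, limit read from the data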
SENP6 confirm – human SENP6 inhibition, confirmed | shares compounds with SENP7 inh | recombinant SENP6, Z-RLRGG-aminoluciferin luminescence | inhibition, % at 12.5 µM | 58% of 6,200 active | AID 488915
SENP7 conf – confirmation of human SENP7 protease inhibitors; shares compounds with SENP7 inh; 69% of 6,200 active; inhibition, % at 12.5 µM; recombinant SENP7, Z-RLRGG-aminoluciferin luminescence, 40 min; AID 488917
Casp3 select – selectivity test for SENP inhibitors: human caspase-3 inhibition; shares compounds with SENP7 inh; purified caspase-3, Z-DEVD-aminoluciferin luminescence, 60 min; inhibition, % at 12.5 µM; 60% of 6,200 active;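 active means mean inhibition above about 50%, limit read from the data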;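 further: plate controls were enzyme with DMSO for no effect and wells without caspase-3 for full effect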
Target sequence (P42574 28-227 limits assumed): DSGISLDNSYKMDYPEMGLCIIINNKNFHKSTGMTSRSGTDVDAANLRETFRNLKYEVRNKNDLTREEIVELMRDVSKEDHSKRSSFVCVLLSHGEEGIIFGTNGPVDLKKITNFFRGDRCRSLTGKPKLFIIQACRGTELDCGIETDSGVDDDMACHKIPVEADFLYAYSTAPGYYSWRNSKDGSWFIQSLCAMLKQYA
SENP luc ctr – luminescence interference (SENP counter-screen); shares compounds with SENP7 inh; Pre-incubated SENP8/Z-RLRGG-aminoluciferin, luciferase luminescence interference; inhibition, % at 12.5 µM; 39% of 6,200 active; AID 488919;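 active means mean inhibition above about 50% when retested at one dose, limit read from the data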;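 further: plate controls were DMSO wells with completed reaction for no effect and substrate without enzyme for full effect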
Starred values were filed as active, the others as inactive; i = inactive; · = not tested or not shown. A selection: hits, their analogues and other compounds. The true share with any hit is near 2.6%.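 How the source made its calls, unless noted: active means mean inhibition above about 50% in the one-dose retest (limit read from the data); inactive means the rest.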

SMILES | SENP1 FRET inh | Platelet DG rel | SENP7 inh | SENP8 block-1 | SENP8 block-2 | SENP6 block | SENP8 confirm | SENP6 confirm | SENP7 conf | Casp3 select | SENP luc ctr
COc1ccc(-c2ccc3c(c2)CNCc2cnnn2-3)cc1 | 1 | · | · | -60 | · | · | · | · | · | · | ·
O=C(c1ccc2nc(-c3ccco3)c(-c3ccco3)nc2c1)N1CCC2(CC1)OCCO2 | -38 | · | 25 | -171 | 24 | 82* | 14 | 18 | 0 | 0 | -3
N/C(=N\N=C\c1ccc(O)cc1O)N[N+](=O)[O-] | -27 | 23 | 52* | 12 | 51* | 15 | 61* | 60* | 86* | 88* | 68*
COc1cc2c(cc1OC)-c1c(OC)c(OC)cc3c1C(C2)N(C)CC3 (stereo not given) | 24 | 1 | 55* | -136 | 58* | 82* | -2 | 73* | 30 | 24 | -3
CN(C)C(=O)Oc1cccc(-c2cn3cc(Cl)ccc3n2)c1 | 1 | -17 | 4 | -185 | -1 | -11 | · | · | · | · | ·
COc1ccc(OC(=O)N(C)C[C@@H]2OCc3cnnn3CCCC(=O)N([C@H](C)CO)C[C@H]2C)cc1 | 0 | · | · | 7 | · | · | · | · | · | · | ·
COc1ccc(-c2cc(=Nc3ccccc3)c3cc(C)ccc3o2)cc1 | 4 | 2 | 68* | -340 | 22 | 69* | 12 | 7 | 0 | 7 | 13
O=C(c1cc2c(s1)-c1ccccc1OC2)N1CCC2(CC1)OCCO2 | 2 | 19 | 84* | -277 | 70* | 84* | 75* | 75* | 94* | 84* | 80*
CCN(CC)C(=O)c1ccc(NC(=O)c2cccc(F)c2)cc1 | 2 | 8 | 65* | 12 | 35 | 62* | 57* | 54* | 83* | 82* | 53*
CC(=NCC1CCCO1)c1c(O)n(Cc2ccccc2)c(=O)[nH]c1=O (stereo not given) | -6 | 10 | 3 | -7 | -6 | -6 | · | · | · | · | ·
COc1ccc2c(c1)CC1(CN2C)C(=O)NC(=O)N(CCc2ccccc2)C1=O (stereo not given) | -56 | -2 | 8 | 10 | -6 | -11 | · | · | · | · | ·
O=C(Nc1ccc(Cl)cc1)Nc1nccs1 | 2 | 6 | 52* | 16 | 25 | 68* | 50* | 50* | 77* | 39 | 37
Cc1cc(OCC(=O)NC2CCS(=O)(=O)C2)c2c3c(c(=O)oc2c1)CCC3 (stereo not given) | -5 | 2 | -6 | -272 | -3 | -15 | · | · | · | · | ·
Nc1c(C(=O)NCc2ccco2)c2nc3ccccc3nc2n1Cc1ccc(F)cc1 | -17 | -5 | 54* | -484 | 75* | 89* | 1 | -4 | -5 | -3 | -13
CC(C)[C@H]1C(=O)N2CCC[C@H]2[C@]2(O)O[C@](NC(=O)[C@@H]3C=C4c5cccc6[nH]cc(c56)C[C@H]4N(C)C3)(C(C)C)C(=O)N12 | -29 | · | 40 | -379 | 43 | 52* | -11 | 4 | -7 | -2 | -8
CC(C)C[C@H]1C(=O)N2CCCC2[C@]2(O)O[C@](NC(=O)[C@@H]3C=C4c5cccc6[nH]cc(c56)CC4N(C)C3)(C(C)C)C(=O)N12 (stereo not given in full) | -29 | 1 | 33 | -389 | 42 | 54* | 17 | 30 | 10 | 6 | -2
COc1cc2c(cc1OC)-c1c3c(cc4c1[C@@H](C2)N(C)CC4)OCO3 | -1 | -1 | 46 | i | 32 | 78* | 10 | 38 | 8 | 4 | -3

Bioassay records as filed in PubChem.
